From PubChem
KCNK9 block = inhibitors of human KCNK9 two-pore domain potassium channel | AID 488922 | Q9NPC2 | HEK293 KCNK9, FluxOR thallium flux fluorescence; hits give low values | B-score at 10 µM | 1.2% of 310,000 active;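 active = ratio B-score over 3 SD below the library mean, with starting fluorescence within 5 SD of its mean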;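 also: negative B-score means less thallium flux so channel inhibition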
KCNK3 inh = human KCNK3 channel inhibition, primary screen; 0.84% of 340,000 active; CHO-KCNK3 thallium flux, FluxOR fluorescence; hits give low values; AID 602410; O14649; B-score at 10 µM;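 active = B-score under library mean minus 4 SD, starting fluorescence ratio at most library mean plus 5 SD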;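 also: more negative B-score means stronger inhibition of thallium flux through KCNK3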
KCNQ1 act = human KCNQ1 channel potentiation or activation | P51787 | CHO-K1 KCNQ1, thallium flux FluxOR fluorescence; hits give high values | B-score at 10 µM | 0.35% of 310,000 active | AID 2648;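 active = fluorescence ratio B-score, a plate-corrected score, at least three library SD, with initial intensity B-score within 5 SD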
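Doses: Single concentration per compound, DMSO matched to controls | Test system: KCNQ1-transfected CHO-K1 cells | Timing: 90 min dye loading and 20 min compound exposure, both at room temperature | Measured by: Kinetic FluxOR thallium fluorescence, 10-s 1-Hz baseline, 110-s post-stimulus read | Medium: Assay buffer with matched DMSO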
hERG rescue = hERG (human) protection from proarrhythmic block; 0.51% of 310,000 active; activation (rescue from dofetilide block), less the hit threshold, % at 10 µM; CHO-hERG, FluxOR thallium flux, dofetilide IC70 present; AID 1511; Q12809;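 active = activation above the mean of controls blocked by dofetilide plus 5 SD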;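 also: thallium influx through hERG after potassium depolarization seen as dye fluorescence rise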
KCNQ1 inh = inhibitors of human KCNQ1 potassium channel; P51787; CHO-K1 KCNQ1, FluxOR thallium flux fluorescence; hits give high values; B-score at 10 µM; 1.3% of 310,000 active; AID 2642;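 active = compounds whose thallium flux B-score, printed positive for inhibition, exceeds three library SD while starting fluorescence stays within three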;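 also: channel opened by potassium depolarization with thallium stimulus after 20 min compound exposure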
Kir21 inh = Kir2.1 (mouse) channel inhibition | P35561 | HEK293-Kir2.1, FluxOR thallium flux fluorescence; hits give low values | B-score at 10 µM | 0.85% of 310,000 active;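 active = fluorescence ratio B-score at or below minus 3 SD of library scores, with starting-brightness B-score within 2 SD, cut at about -4.2 in these data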;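 also: channel flux triggered by added potassium and thallium sulfate stimulus; B-score of peak minus minimum fluorescence over baseline after thallium stimulus; more negative B-score means stronger Kir2.1 block with less thallium influx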
Target sequence (P35561 whole entry, looked up): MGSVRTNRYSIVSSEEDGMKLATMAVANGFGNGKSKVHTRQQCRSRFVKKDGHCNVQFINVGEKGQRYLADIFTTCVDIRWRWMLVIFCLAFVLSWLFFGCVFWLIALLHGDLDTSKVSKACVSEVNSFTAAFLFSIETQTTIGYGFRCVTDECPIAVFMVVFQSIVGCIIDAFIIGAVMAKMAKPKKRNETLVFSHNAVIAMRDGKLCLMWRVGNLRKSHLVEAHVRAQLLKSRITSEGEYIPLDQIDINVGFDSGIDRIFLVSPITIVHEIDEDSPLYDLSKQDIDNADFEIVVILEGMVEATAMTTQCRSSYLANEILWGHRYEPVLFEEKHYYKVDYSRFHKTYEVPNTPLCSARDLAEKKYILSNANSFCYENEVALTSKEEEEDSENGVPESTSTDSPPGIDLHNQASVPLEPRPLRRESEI
Each line names hits and unclear results; the compound was inactive in the other large screens. An excerpt weighted towards active compounds, which were near 3.7% of everything screened.

CCOCCCNC(=S)N1CCC(NC(=O)C23CC4CC(CC(C4)C2)C3)CC1	none
Cc1ccc(CN2CCN(/N=C/c3ccc(C(=O)O)cc3)CC2)cc1	none
Cc1ccc(Nc2nc(N)c3ccccc3n2)cc1Cl	Kir21 inh -13
COc1ccc(OC)c(S(=O)(=O)N2CCCC(C(=O)N3CCCC3)C2)c1 (configuration not stated)	none
CCOC(=O)c1ccccc1NC(=O)CSc1nc2ccccc2c(=O)n1CCCN1CCOCC1	KCNK3 inh -11 (no result: KCNK9 block, KCNQ1 act, hERG rescue, KCNQ1 inh, Kir21 inh)
CC(c1nnnn1C(C)(C)C)N(Cc1cccnc1)Cc1ccccc1Cl (configuration not stated)	Kir21 inh -4.3
CCN(CC)c1ccc(/C=C/C(=O)c2cccnc2)cc1	none
COc1cc(/C=C/C(=O)Nc2cc(S(=O)(=O)N3CCOCC3)ccc2N2CCCC2)cc(OC)c1OC	none
CN(Cc1ccccc1F)c1nc(-c2cccs2)nc2ccccc12	KCNK9 block -8, KCNQ1 inh 6
CCc1ccc(O)c(CNCCNCc2cc(CC)ccc2O)c1	Kir21 inh -11
COc1ccc(-c2nnc(NC(=O)c3ccccc3[N+](=O)[O-])s2)c(OC)c1	none
COc1ccc(C)cc1N(C(=O)c1ccc(C#N)cc1)C1=NC(C)(C)CS1	none
N#Cc1nc(Cc2ccccc2)oc1N1CCC(C(N)=O)CC1	none
COc1ccccc1NC(=O)c1ccc(CSc2ncccn2)cc1	none (no result: KCNK3 inh)
Cc1nc(-n2ncc(C#N)c2N)c2c3c(sc2n1)CCC3	none
COC(=O)c1ccc(CN2CCN(CC=C(C)C)C(CCO)C2)cc1 (configuration not stated)	none
COc1cc(OC)c(C(=O)NC23CC4CC(CC(C4)C2)C3)cc1OC	none
O=C(c1cccs1)c1coc2ccc(O)c(CN3CCOCC3)c12	Kir21 inh -4.2
COc1ccc(/C=C/c2nc(N)nc(-c3ccccc3O)n2)cc1OC	none
C=CC[n+]1c(C)csc1Nc1ccc(C)cc1	none
O=C(COC(=O)C1CCN(S(=O)(=O)c2cccs2)CC1)c1cc2ccccc2o1	KCNK9 block -7.8
O=C(NC(=S)Nc1ccccc1)c1cc(-c2ccccc2)nc2ccccc12	KCNQ1 act 33
CCOc1cc(/C=C2\SC(=Nc3ccccc3)N(c3ccccc3)C2=O)ccc1OCC(=O)O	none
C=CCN1C(=O)S/C(=C/c2ccsc2)C1=O	none
CCOc1cc(C2Nc3ccccc3C(=O)N2c2ccccc2OC)ccc1O (configuration not stated)	hERG rescue 19
S=C(NNc1ccnc2cc(Cl)ccc12)Nc1ccccc1Cl	KCNQ1 inh 8
Cc1ccc(/C=C/C2=NN(Cc3ccccc3Cl)C(=O)CC2)cc1	KCNQ1 inh 11
CCOC(=O)c1c(C)nc2ccccc2c1-c1ccccc1	Kir21 inh -5.9
CCOc1cnn(Cc2ccccc2)c(=O)c1SCc1ccccc1	none
O=C1Nc2ccccc2C1C(C[N+](=O)[O-])c1ccccc1 (configuration not stated)	none
COc1cccc(OCCNc2cc(N3CCCCC3)ccc2[N+](=O)[O-])c1	KCNK9 block -7.9
Cc1[nH]n(-c2ccccc2)c(=O)c1Sc1ccc(Cl)cc1	none
O=C(Nc1ccc(Cl)cc1)N1CCCN(Cc2ccc(F)cc2)C1	Kir21 inh -4.5
Cc1nc(SCC(=O)c2cccs2)c2oc3ccccc3c2n1	KCNQ1 inh 10
Cc1cc(C)cc(NS(=O)(=O)c2ccc(-c3cnc(C4CC4)o3)cc2)c1	KCNQ1 act 7
Cc1ccc(C)c(NC(=S)NCCc2ccc(F)cc2)c1	Kir21 inh -4.5
